CYP2C19 activ = human CYP2C19 activators, primary screen, biochemical, luminescence; Cytochrome P450 2C19 (Homo sapiens), P33261; recombinant CYP2C19, luciferin-H EGE luminescence; hits give high values; 0 = fully inhibited enzyme, 1 = untreated enzyme; activation factor at 5 µM; 96,000 tested, under 10 active;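 active = activation factor of at least 2 at 5 µM in the primary screen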;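 also: 0 = wells with 2.5 mM tranylcypromine and 1 = vehicle-only wells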
Target sequence (P33261 whole entry, looked up): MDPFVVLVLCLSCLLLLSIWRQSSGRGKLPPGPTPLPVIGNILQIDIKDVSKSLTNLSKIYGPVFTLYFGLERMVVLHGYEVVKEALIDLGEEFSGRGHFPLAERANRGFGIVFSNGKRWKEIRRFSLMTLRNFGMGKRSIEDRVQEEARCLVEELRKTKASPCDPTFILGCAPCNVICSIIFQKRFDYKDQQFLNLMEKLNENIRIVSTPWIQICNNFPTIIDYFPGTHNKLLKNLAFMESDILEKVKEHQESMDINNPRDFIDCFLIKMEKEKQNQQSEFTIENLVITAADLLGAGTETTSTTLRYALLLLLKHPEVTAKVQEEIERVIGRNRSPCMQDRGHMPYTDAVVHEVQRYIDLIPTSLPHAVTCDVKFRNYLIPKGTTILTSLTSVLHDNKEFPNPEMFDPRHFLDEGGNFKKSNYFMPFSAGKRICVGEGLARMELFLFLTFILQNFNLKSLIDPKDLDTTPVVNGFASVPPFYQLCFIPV
HIV Rev-RRE inh = HIV-1 Rev-RRE binding inhibitors, primary screen, biochemical, FRET, protein-RNA interaction. hit rate 0.79% among 97,000. AID 704, 2007. inhibition, % at 8 µM. Rev peptide-RRE RNA binding. P05866;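 active = inhibition above the screen-wide mean plus 3 SD, cut at about 35% in these data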;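 also: 0% = median DMSO wells and 100% = median Neomycin B control wells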
Target sequence (P05866 whole entry, looked up): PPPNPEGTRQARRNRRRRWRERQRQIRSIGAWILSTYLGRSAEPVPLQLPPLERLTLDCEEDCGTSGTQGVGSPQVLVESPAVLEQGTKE
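assay system = Cy5-tagged RRE RNA duplex with fluorescein-tagged Rev peptide | incubation = 5 + 15 min at 25 °C | also added = labelled Rev peptide | measure = % inhibition of FRET ratio versus controls | benchmarks = DMSO wells as 0% and neomycin B wells as 100% inhibition | measured by = FRET fluorescence readout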
CYP2C19 inhib = blockers of cytochrome P450 2C19 activity – biochemical, luminescence, ADME assay, primary screen; P33261; CYP2C19 Supersomes, luciferin-H EGE luminescence, 30 min; inhibition, % at 5 µM; hit rate 21% among 96,000; AID 778, 2007;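 active = CYP2C19 inhibition above a set limit at 5 µM in the primary screen, cut at about 50% in these data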;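 also: plate controls were negative control wells for no effect and 2.5 mM tranylcypromine positive control for full effect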
CYP2C9 inhib = blockers of cytochrome P450 2C9 activity – biochemical, luminescence, ADME assay, primary screen. inhibition, % at 5 µM. hit rate 20% among 96,000. CYP2C9 Supersomes, luciferin-H conversion. AID 777, 2007. P11712;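 active = blocking of liver enzyme CYP2C9 beyond about 50% at 5 µM, limit read from the data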
CYP2C9 act = human CYP2C9 activators, primary screen, biochemical, luminescence; recombinant CYP2C9, luciferin-H conversion; hits give high values; factor 1 = untreated enzyme, 0 = blocked; hit rate 1.4% among 96,000; activation factor at 5 µM;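 active = activation factor of 2 or more for CYP2C9 at a 5 µM dose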;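 also: 0 = sulfaphenazole-blocked wells and 1 = vehicle-only wells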
Cav32 inh = Cav3.2 calcium influx blockers – cell-based, Fluo-4 calcium fluorescence, FDSS, MLSMR library, primary screen | Voltage-dependent T-type calcium channel subunit alpha-1H (Homo sapiens), O95180 | Cav3.2-expressing cells; hits give low values | B-score at 10 µM | hit rate 4% among 100,000;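 active = single-dose well whose peak fluorescence ratio is a statistical outlier from its plate by either plate-standardised score or position-corrected B-score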
* marks the source's active call; other numbers are inactive results; x = no result given. Hits are enriched below; roughly 27% of the tested compounds scored in any of these assays.

SMILES	CYP2C19 activ	HIV Rev-RRE inh	CYP2C19 inhib	CYP2C9 inhib	CYP2C9 act	Cav32 inh
COc1ccccc1N1CCN(C(=O)c2ccoc2C)CC1	0.3	10.7	73.9*	16.4	0.8	0.101
c1ccc(COc2ccc(CN3CCN(c4ccccn4)CC3)cc2)cc1	0.6	4.2	37.9	58.9*	0.4	-0.973
Cc1ccc(-c2nc(NC(=O)c3nn(C)cc3[N+](=O)[O-])sc2C)cc1C	1	7.4	-3.5	53.6*	0.5	x
CCOC(=O)c1cnc(SC)nc1Oc1cccc(NS(=O)(=O)c2ccccc2)c1	0.8	5.0	17.9	82.4*	0.2	-2.55
Cc1ccc(Oc2ncc(CN3CCOCC3)s2)cc1	0.2	-1.5	78.8*	21.3	0.8	0.947
O=C1c2ccc(Oc3ccc4c(c3)C(=O)N(CCCO)C4=O)cc2C(=O)N1CCCO	0.9	3.7	12.0	-3.2	1	-1.12
O=C(CSc1nnc(-c2ccccn2)n1Cc1ccco1)Nc1ccc2c(c1)OCO2	1	4.5	-1.4	37.3	0.6	0.657
COc1ccc(S(=O)(=O)N(C)CC(=O)Nc2ccccc2OC)cc1	0.3	0.6	73.1*	-15.2	1.2	0.525
Cc1ccc(C)c(C(=O)CSc2n[nH]c(C)n2)c1	0.4	6.5	56.9*	13.7	0.9	0.377
CCOc1ccc(C(=O)CN2CCN(S(=O)(=O)c3ccc(OC)cc3)CC2)cc1	0.2	10.4	77.3*	21.9	0.8	-0.172
COC(=O)c1c(NC(=O)CSc2nnc(-c3cccnc3)n2Cc2ccco2)sc(C)c1C	0.2	4.9	83.5*	85.3*	0.1	x
CCc1ccc(C(C(=O)NCc2ccc(OC)cc2)N(CCOC)C(=O)Cc2cccs2)cc1 (stereo unspecified)	0.7	2.3	25.2	42.6	0.6	-3.52
Cn1c(=O)oc2cc(S(=O)(=O)Nc3cccc(C(=O)O)c3)ccc21	1.2	4.9	-21.2	-31.8	1.3	0.213
O=C(Nc1nc2n(n1)C(c1ccc(Cl)cc1)CC(c1ccc(Cl)cc1)N2)c1ccco1 (stereo unspecified)	0.3	8.7	71.1*	82.1*	0.2	-5.3*
CCOc1ccc(C(C)=O)cc1CC(C(N)=O)C(N)=O	1	4.3	3.4	8.7	0.9	x
CCOC(=O)C1CCCC(NS(=O)(=O)c2ccc(NC(C)=O)cc2)C1 (stereo unspecified)	0.4	6.3	57.7*	76.7*	0.2	-0.478
c1cc2c(cc1Oc1nc(N3CCOCC3)nc(N3CCOCC3)n1)OCO2	1.1	1.3	-5.3	-11.0	1.1	0.699
CC1CCCCC1NC(=O)CN1CCC(O)(c2ccc(F)cc2)CC1 (stereo unspecified)	0.9	1.8	6.5	7.6	0.9	0.863
O=c1[nH]cnc2sc(-c3ccccc3)cc12	0.6	5.7	42.8	35.7	0.6	1.26
O=C(CSc1n[nH]c(-c2ccc(Cl)cc2Cl)n1)Nc1ccccn1	0.7	1.4	30.4	71.8*	0.3	x
Cc1ccc(C2C(C(=O)c3cccs3)=C(O)C(=O)N2CCN2CCOCC2)o1 (stereo unspecified)	1.2	7.6	-16.6	-16.9	1.2	-0.00558
CCC1(C)Cc2c(sc3nc(SC)nc(NCCN(C)C)c23)CO1 (stereo unspecified)	0.9	-4.0	12.5	17.8	0.8	-3.37
CCCCOC(=O)Nc1cc(Cl)ccc1C	0.9	0.1	10.6	-0.4	1	-1.78
Nc1nc(CN2CCN(c3ccccc3)CC2)nc(N2CCCc3ccccc32)n1	0.4	6.5	62.3*	59.7*	0.4	-2.96
CC1=CC(C)(C)n2c(O)c(C3=NC(=S)NC3=O)c3cc(OC(=O)c4cccc5ccccc45)cc1c32	1.1	20.9	-10.1	-2.8	1	x
SMILES	CYP2C19 activ	HIV Rev-RRE inh	CYP2C19 inhib	CYP2C9 inhib	CYP2C9 act	Cav32 inh
COC(C[C@@H](O)[C@@H](C)[C@@H](O)COCc1ccccc1)OC	x	x	x	x	x	-1.58
O=C(COC(=O)c1ccc(Br)o1)NCC1CCCO1 (stereo unspecified)	1	10.5	2.6	5.3	0.9	-0.85
COc1cc(O)c(C(CCN2CCCC(C)C2)c2cc(OC)c(OC)c(OC)c2)c(OC)c1 (stereo unspecified)	x	x	x	x	x	-0.86
CCOc1cc(CNC2CCCC2)cc(Cl)c1OCc1ccccc1	0.2	7.0	76.1*	16.7	0.8	-3.31
CC(C)CCNC(=O)CN(Cc1cccs1)C(=O)CCC(=O)Nc1nccs1	0.8	3.0	20.2	29.1	0.7	-0.195
CCOC(=O)C(C)Oc1ccc2c(C)cc(=O)oc2c1C(C)=O (stereo unspecified)	0.4	0.4	58.2*	6.6	0.9	0.285
Cn1c(SCC(=O)N(Cc2ccccc2)C(C)(C)C)nc2ccccc21	0.5	3.5	50.4*	-38.2	1.4	-0.862
CC1=C(C(=O)NCCCOC(C)C)C2(CCC(C)CC2)OC1=O (stereo unspecified)	0.4	x	63.8*	13.6	0.9	0.695
CCCNC(=O)Nc1ccc2c(c1)N(C)C(=O)c1ccccc1S2	0.6	0.3	41.2	78.9*	0.2	-0.0275
c1ccc2c(c1)[nH]c1c(N3CCC4(CC3)OCCO4)ncnc12	0.3	7.1	67.9*	37.7	0.6	0.529
S=C(Nc1ccccn1)c1ccccn1	0.3	4.1	66.1*	51.2*	0.5	x
COc1cccc(OC)c1C(=O)Nn1c(C2CCC2)nc2ccccc2c1=O	0.9	5.4	9.2	25.8	0.7	0.292
O=C(Nc1sc2c(c1C(=O)NCc1cccnc1)CCCC2)c1ccco1	0.2	7.5	78.5*	95.0*	0.1	0.732
Nc1c(-c2ccc(Cl)cc2)cnn1-c1cccc([N+](=O)[O-])c1	1	6.4	2.1	-1.2	1	0.885
Cc1cccc(N(CC(=O)Nc2c(C)n(C)n(-c3ccccc3)c2=O)S(C)(=O)=O)c1	0.8	7.5	17.6	33.5	0.7	x
Cc1ccc(-n2c(Cc3cccn3C)nnc2SCC(=O)Nc2cc(C)on2)cc1	1	2.7	2.5	5.1	0.9	-0.177
Cc1ccc(SCC(=O)NCCN2C(=O)CSC2=O)c(C)c1	x	0.7	x	x	x	-0.473
O=C1/C(=C\c2cccnc2)SC(=S)N1C1CCS(=O)(=O)C1 (stereo unspecified)	1.1	3.4	-8.9	40.7	0.6	0.238
